Structures can show the parent of a compound that is named as a salt.

The subject of one data set is HeLa cells. Kind of data set: Total tyrosine phosphorylation ELISA. Format: cell-based. The note with it: at any of 0.1, 1.0 and 10.0 μM. Put shortly: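 HeLa cells in RPMI-1640 with 10% FBS were seeded at 2 × 10^4 cells/well in triplicate and serum-starved 24 h. They were then treated 10 min with test compound at 0.1, 1.0 or 10.0 μM, with 0.25% DMSO as vehicle control and EGF (50 ng/mL, 10 min) as positive control. Total phosphotyrosine was measured with a tyrosine phosphorylation ELISA kit and compared with vehicle.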
For orientation: In an ELISA, binding on a coated surface is turned into a signal by an enzyme label.

In a further data set the target is T1, PTP1B (Homo sapiens, UniProt P18031).
T1 sequence (P18031 1-435): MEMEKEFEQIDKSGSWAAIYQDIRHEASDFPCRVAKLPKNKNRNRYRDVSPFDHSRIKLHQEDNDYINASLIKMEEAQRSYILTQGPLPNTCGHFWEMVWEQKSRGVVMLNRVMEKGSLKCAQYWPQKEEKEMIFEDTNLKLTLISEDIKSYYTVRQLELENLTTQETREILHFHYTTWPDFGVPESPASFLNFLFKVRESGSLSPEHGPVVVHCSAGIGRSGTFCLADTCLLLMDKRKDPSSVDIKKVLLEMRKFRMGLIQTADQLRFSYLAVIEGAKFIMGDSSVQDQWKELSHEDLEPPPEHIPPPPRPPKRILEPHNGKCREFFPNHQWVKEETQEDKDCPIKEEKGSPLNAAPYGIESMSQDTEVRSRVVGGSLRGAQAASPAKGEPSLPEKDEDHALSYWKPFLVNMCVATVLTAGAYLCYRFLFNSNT
Kind of data set: In vitro dephosphorylation assay, phosphate sensor reagent, p-NPP substrate. The note with it: from IC50 values of Table 2. The format is biochemical. The method in brief: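 Human recombinant PTPRZ1 and PTP1B, each at 0.1 μM, tested against test compound at 0.001–100 μM with p-NPP as substrate. Released inorganic phosphate was detected with a phosphate sensor reagent as a fluorescence increase (excitation 430 nm, emission 450 nm). IC50 values were calculated for each enzyme, and selectivity was judged by comparing the PTPRZ1 and PTP1B IC50s.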

The target in the next data set is PTPRZ1 (Homo sapiens, UniProt P23471). Kind of data set: In vitro dephosphorylation assay, phosphate sensor reagent, p-NPP substrate. The format is biochemical. The note with it: for inhibition at 1 µM: read-out: inhibition of the phosphatase activity of PTPRZ1. The method in brief:
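Single-concentration screen: human recombinant PTPRZ1 (0.1 μM) incubated with test compound at 1.0 μM and p-NPP substrate. Phosphate release was detected with a phosphate sensor reagent by fluorescence (excitation 430 nm, emission 450 nm) and expressed as percent inhibition of phosphatase activity.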

The next data set deals with TrkA (Tyr490). Put plainly: Western blot of TrkA phosphorylation in SH-SY5Y cells. Format: cell-based, human. The note with it: SH-SY5Y cells, 1.0, 5.0 and 10.0 μM, 20 minutes. Put shortly: (§1)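 Human SH-SY5Y cells, grown in EMEM/F12 (1:1) with 10% FBS at 37 °C and 5% CO2, were switched to serum-free medium just before treatment. They were then exposed to test compound (1.0, 5.0, 10.0 μM) or DMSO vehicle for 20 min and lysed in Tris-HCl pH 7.5/Triton buffer with phosphatase and protease inhibitors. Lysate (20 μg protein) was run on SDS-PAGE and blotted to PVDF. Blots were probed for phospho-TrkA (Y490) or phospho-ALK (Y1278), reprobed for total TrkA or ALK, and detected by ECL. Densitometry data are mean ± S.E.M., analysed by one-way ANOVA with Tukey post-hoc.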
(In general: In western blotting, separated proteins are transferred to a membrane and probed.)

In another data set the test system is ALK (Tyr1278). Put plainly: Western blot of ALK phosphorylation in SH-SY5Y cells. The format is cell-based, human. The note with it: SH-SY5Y cells, 1.0, 5.0 and 10.0 μM, 20 minutes. The method in brief: as §1
The test system of a further data set is PC12 cells. Kind of data set: Amphetamine-induced toxicity, cell viability by MTT. Format: cell-based, Rat. The note with it: amphetamine 1 mM, compound 1.0 μM, 24 hours. Put shortly:
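Rat PC12 cells grown in RPMI-1640 with 10% FBS, seeded at 10^4 cells/well, then co-incubated with amphetamine (1.0 mM) and test compound (1.0 μM). For MTT, cells were PBS-washed and given fresh medium with MTT (5 mg/mL stock) for 4 h. Formazan was dissolved in DMSO with 10 min shaking at RT, and absorbance read at 570 nm. Data are mean ± S.E.M., analysed by one-way ANOVA with Tukey post-hoc.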

The nature of data set [1]: In vivo permeability study, GC-MS detection in plasma and brain. The note with it: mice, 1h post-gavage, 60 mg/kg. Put shortly:
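Mice were dosed by oral gavage at 60 mg/kg and killed 1 h later; brain and plasma were collected. Brain (50–100 mg) was bead-homogenised in ethyl acetate, then the supernatant was dried and taken up in heptane. Plasma (100 μL) was precipitated with 3 volumes of cold methanol at -2 °C for 20 min, dried and reconstituted in heptane. Samples were analysed by GC-MS (EI 70 eV), quantifying the extracted ion at m/z 191.0137 (LOQ ~70 ng/mL).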

The test system of another data set is alcohol-induced reward. The note with it: mice; cited from earlier work.

Sequence of PTPRZ1 (P23471 25-2315): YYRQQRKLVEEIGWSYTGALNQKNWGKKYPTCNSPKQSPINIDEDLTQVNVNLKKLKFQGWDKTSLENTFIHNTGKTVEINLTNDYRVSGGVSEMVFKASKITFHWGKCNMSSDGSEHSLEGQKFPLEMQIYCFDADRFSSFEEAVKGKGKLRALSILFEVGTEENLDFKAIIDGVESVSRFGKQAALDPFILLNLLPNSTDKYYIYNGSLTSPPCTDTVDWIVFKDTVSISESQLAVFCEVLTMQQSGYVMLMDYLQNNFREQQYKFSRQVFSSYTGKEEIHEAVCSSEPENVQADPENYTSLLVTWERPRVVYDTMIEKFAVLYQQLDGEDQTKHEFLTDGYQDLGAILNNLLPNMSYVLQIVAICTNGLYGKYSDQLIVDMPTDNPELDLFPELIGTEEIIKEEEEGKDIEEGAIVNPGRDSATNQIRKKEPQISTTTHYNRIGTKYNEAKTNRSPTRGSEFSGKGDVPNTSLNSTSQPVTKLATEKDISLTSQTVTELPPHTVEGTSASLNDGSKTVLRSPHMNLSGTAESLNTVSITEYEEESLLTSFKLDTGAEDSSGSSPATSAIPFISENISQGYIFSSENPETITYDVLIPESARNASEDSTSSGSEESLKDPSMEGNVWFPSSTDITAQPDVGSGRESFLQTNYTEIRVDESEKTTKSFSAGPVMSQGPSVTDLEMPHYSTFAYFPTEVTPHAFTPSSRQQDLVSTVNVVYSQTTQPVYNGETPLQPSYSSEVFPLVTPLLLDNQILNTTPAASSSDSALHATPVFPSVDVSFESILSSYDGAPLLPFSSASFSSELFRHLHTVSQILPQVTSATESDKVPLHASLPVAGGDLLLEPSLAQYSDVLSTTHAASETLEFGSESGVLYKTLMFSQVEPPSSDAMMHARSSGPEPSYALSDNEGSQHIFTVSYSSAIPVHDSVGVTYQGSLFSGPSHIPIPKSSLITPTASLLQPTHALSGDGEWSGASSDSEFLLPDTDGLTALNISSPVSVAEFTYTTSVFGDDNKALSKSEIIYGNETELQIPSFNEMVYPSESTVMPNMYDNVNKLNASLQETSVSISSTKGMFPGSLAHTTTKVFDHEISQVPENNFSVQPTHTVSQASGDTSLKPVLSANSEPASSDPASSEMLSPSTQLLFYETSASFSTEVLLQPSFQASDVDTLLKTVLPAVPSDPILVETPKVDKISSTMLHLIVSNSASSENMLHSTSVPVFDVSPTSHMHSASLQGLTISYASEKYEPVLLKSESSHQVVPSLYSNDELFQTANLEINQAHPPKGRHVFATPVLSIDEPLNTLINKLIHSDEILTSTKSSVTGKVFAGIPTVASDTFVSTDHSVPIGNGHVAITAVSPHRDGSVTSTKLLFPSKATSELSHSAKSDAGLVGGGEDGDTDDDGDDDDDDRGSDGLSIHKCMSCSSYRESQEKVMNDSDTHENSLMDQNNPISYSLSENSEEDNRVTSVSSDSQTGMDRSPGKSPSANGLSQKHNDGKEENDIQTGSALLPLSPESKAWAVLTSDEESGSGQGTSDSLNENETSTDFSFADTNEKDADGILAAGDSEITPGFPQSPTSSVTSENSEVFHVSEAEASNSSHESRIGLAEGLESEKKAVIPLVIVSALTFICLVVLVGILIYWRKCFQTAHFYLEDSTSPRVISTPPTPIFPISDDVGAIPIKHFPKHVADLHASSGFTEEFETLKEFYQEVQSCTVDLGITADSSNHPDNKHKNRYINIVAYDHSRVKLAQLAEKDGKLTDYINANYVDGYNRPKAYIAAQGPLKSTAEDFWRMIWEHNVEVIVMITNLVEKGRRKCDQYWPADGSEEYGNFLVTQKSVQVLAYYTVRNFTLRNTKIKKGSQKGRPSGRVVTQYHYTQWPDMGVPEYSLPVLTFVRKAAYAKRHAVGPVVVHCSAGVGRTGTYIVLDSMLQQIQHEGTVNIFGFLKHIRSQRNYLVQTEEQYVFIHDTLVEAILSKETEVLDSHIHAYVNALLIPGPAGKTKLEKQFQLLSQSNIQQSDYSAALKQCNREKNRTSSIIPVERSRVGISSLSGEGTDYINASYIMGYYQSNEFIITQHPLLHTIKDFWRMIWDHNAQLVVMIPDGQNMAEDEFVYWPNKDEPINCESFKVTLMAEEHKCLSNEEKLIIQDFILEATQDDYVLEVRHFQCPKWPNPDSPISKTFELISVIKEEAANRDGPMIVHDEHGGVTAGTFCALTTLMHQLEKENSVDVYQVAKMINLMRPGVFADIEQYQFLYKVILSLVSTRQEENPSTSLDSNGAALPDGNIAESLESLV

Consider `FC(F)(F)Sc1ccc(CN(Cc2ccc(SC(F)(F)F)cc2)Cc2ccc(SC(F)(F)F)cc2)cc1` [compound 13, tris(4-((trifluoromethyl)thio)benzyl)amine], for which, in the data set on HeLa cells, the “increase of Phospho-Tyr levels” value is on record as no less than 10%.
In the case of `O=C(Cc1ccc(SC(F)(F)F)cc1)NCc1ccc(SC(F)(F)F)cc1` [4c, N-(4-((Trifluoromethyl)thio)benzyl)-2-(4-((trifluoromethyl)thio)phenyl)acetamide], the “selectivity PTPRZ1 versus PTP1B” value on PTP1B was “remarkable selectivity against PTP1B”.
One may read the inhibition as the percentage by which the read-out fell short of the control. On to `FC(F)(F)Sc1ccc(NCc2ccccc2)cc1` [12d, N-benzyl-4-((trifluoromethyl)thio)aniline], for which the “increase of Phospho-Tyr levels” value in the data set on HeLa cells is no less than 10%. For the same compound, the inhibition at 1 µM at PTPRZ1 is no less than 10%.
Regarding `FC(F)(F)Sc1ccc(CNCc2ccc(SC(F)(F)F)cc2)cc1` [12b, Bis(4-((trifluoromethyl)thio)benzyl)amine hydrochloride], the inhibition at 1 µM on PTPRZ1 is no less than 10%. Besides, on PTP1B, the “selectivity PTPRZ1 versus PTP1B” value was “strongly and selectively inhibit PTPRZ1”. For the same compound, in the data set with TrkA (Tyr490), the “increase of tyrosine phosphorylation of TrkA” value is 2–3 fold. Besides, the “increase in phosphorylation of ALK 140 kDa isoform” value in the data set with ALK (Tyr1278) was found to be 2 fold. Moreover, the “effect on amphetamine-induced loss of PC12 cell viability” value in the data set with PC12 cells is given as “the same trend was observed”.
On to `O=C(Cc1ccc(S(=O)(=O)C(F)(F)F)cc1)Nc1ccc(S(=O)(=O)C(F)(F)F)cc1` [5b, N,2-bis(4-((trifluoromethyl)sulfonyl)phenyl)acetamide], for which the inhibition at 1 µM at PTPRZ1 is no less than 10%.
`O=S(=O)(c1ccc(COc2ccc(S(=O)(=O)C(F)(F)F)cc2)cc1)C(F)(F)F` [compound 1, 1-((Trifluoromethyl)sulfonyl)-4-((4-((trifluoromethyl)sulfonyl)benzyl)oxy)benzene, reference compound]: the “PTPRZ1 phosphatase activity inhibition” value on PTPRZ1 is “failed to inhibit PTPRZ1 phosphatase activity”.
In the case of `FC(F)(F)Sc1ccc(COc2ccc(SC(F)(F)F)cc2)cc1` [10a, (Trifluoromethyl)(4-((4-((trifluoromethyl)thio)benzyl)oxy)phenyl)sulfane], in the data set on HeLa cells, the “increase of Phospho-Tyr levels” value is on record as no less than 10%. The inhibition at 1 µM on PTPRZ1 was no less than 10%. The “selectivity PTPRZ1 versus PTP1B” value at PTP1B was “strongly and selectively inhibit PTPRZ1”. In the data set on TrkA (Tyr490), the “increase of tyrosine phosphorylation of TrkA” value was 2–3 fold. In addition, the “effect on amphetamine-induced loss of PC12 cell viability” value in the data set with PC12 cells is on record as “significantly prevented amphetamine-induced loss of PC12 cell viability”. Further, the “ability to cross the BBB” value in data set [1] is listed as “can cross the BBB”. In addition, the “effect on alcohol-induced reward” value in the data set on alcohol-induced reward is given as “completely blocked alcohol-induced reward in mice”.

These data come from article PMC5817915 (European journal of medicinal chemistry, 2017).
